Screens: PubChem, several laboratories
Shown are actives, neighbours in structure and some others; about 5.1% of the full set was active somewhere.
APP 5'UTR act – APP 5'UTR luciferase reporter activation; SH-SY5Y APP 5'UTR luciferase reporter, luminescence; zero percent = DMSO vehicle wells; activation, % at 2 µM; 190,000 tested, 1% active;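 active = activation above a set limit, based on mean plus 3 SD of controls, cut at about 140% in these data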
STAT1 act-1 – increases IFN-gamma driven STAT1 reporter signal. NIH 3T3 STAT1-luciferase reporter, luminescence; 100% = IFN-gamma alone, no compound. activation (% of control), % at 5.5 µM. 200,000 tested, 2.6% active;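 active = activation above the screen-wide mean activation plus 3 SD, cut at about 130% in these data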;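 note: raw ratio to IFN-gamma control signal so 100% means no change and 0% no light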
STAT3 blocker – STAT3 signaling inhibition. 190,000 tested, 0.89% active. AID 862. inhibition, % at 5.5 µM. U3A cells, IL-6 STAT3-luciferase reporter, luminescence; host cell line lacks STAT1;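 active = inhibition above the mean inhibition across all screened compounds plus 3 SD, cut at about 44% in these data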;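 note: 0% = DMSO only wells and 100% = 100 µM nifuroxazide control wells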
NF-kB expr up – compounds increasing NF-kB expression in human neuronal cells. NF-kB reporter expression; active compounds read high. fold change at 12.5 µM. 190,000 tested, 1.6% active. AID 1239; in the data active = fold change above about 3.3
STAT3 act-1 – increases IL-6 driven STAT3 reporter signal | activation (% of control), % at 5.6 µM | AID 871 | 190,000 tested, 0.91% active | U3A cells, IL-6 STAT3-luciferase reporter, luminescence; 100% = signal with IL-6 EC80 alone;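 active = activation above the screen-wide mean of compound activation plus 3 SD, cut at about 130% in these data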;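 note: 0% = background luminescence of wells with medium and substrate only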
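Material: human STAT1-deficient U3A cells with stable STAT3-luciferase reporter / Probe or stimulus: IL-6 stimulus at 33 ng/mL final / Schedule: 1 h compound pre-exposure, 6 h IL-6 stimulation, 37 °C / Technique: luminescence / Read-out basis: percent of IL-6-only median luminescence / Control set: IL-6-only high control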
STAT1 inh – inhibitors of IFN-gamma induced STAT1 signaling. NIH 3T3 STAT1-luciferase reporter, luminescence. inhibition, % at 5.5 µM. 200,000 tested, 0.35% active. AID 920;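 active = inhibition above a set limit, the mean inhibition across all tested compounds plus 3 SD, cut at about 34% in these data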;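 note: 0% = IFN-gamma with DMSO and 100% = IFN-gamma with 300 µM nifuroxazide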
STAT3 act-2 – confirmation of STAT3 signaling activators; shares compounds with STAT3 act-1; U3A STAT3-luciferase reporter, IL-6 potentiation, luminescence; U3A cells lack STAT1; 100 means same as IL-6 alone; potentiation (% of control), % at 5.7 µM; 1,200 tested, 64% active; AID 1267;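 active = percent activation of the STAT3 luciferase reporter above a set limit taken from the earlier primary screen, cut at about 130% in these data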;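 note: 0% = background signal of medium plus substrate and 100% = median of IL-6 with DMSO wells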
NFkB act 2 – counter-screen for STAT3 activators: NF-kappaB activation. 1,200 tested, 11% active. activation (% of control), % at 5.7 µM. human cells, NF-kappaB reporter activation. shares compounds with STAT3 act-1; in the data active = activation above about 120%;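 note: reporter induced by TNF-alpha stimulation; 100% = median of stimulated DMSO wells and 0% = no signal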
STAT1 act-2 – counter-screen for STAT3 activators: STAT1 activation | activation (% of control), % at 5.7 µM | shares compounds with STAT3 act-1 | AID 1318 | 1,200 tested, 13% active | NIH 3T3 STAT1-luciferase reporter, IFN-gamma, luminescence;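 active = activation above the solvent-only control well mean plus 3 SD, set per screening run, cut at about 120% in these data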;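 note: 100% = IFN-gamma with DMSO median signal so 100% means no change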
* marks the source's active call; other numbers are inactive results; . = not tested or not shown.

SMILES	APP 5'UTR act	STAT1 act-1	STAT3 blocker	NF-kB expr up	STAT3 act-1	STAT1 inh	STAT3 act-2	NFkB act 2	STAT1 act-2
CC1=NOC(=O)/C1=C\c1ccc(-c2cccc(Cl)c2)o1	-18	101	-37	1.1	137*	-1	116	110	105
CN/N=C(\Cc1nc2ccccc2[nH]1)c1ccc([N+](=O)[O-])cc1	41	114	-34	1.1	136*	-16	166*	119	116
O=C(CCCN1C(=O)c2ccccc2C1=O)Nc1ccc2c(c1)OCCO2	-4	99	10	1.1	97	0	.	.	.
CN(C)C(CN1C(=O)C2CC=CCC2C1=O)c1cn(C)c2ccccc12 (stereo not given)	-6	90	-58	0.91	153*	11	149*	104	90
O=C(O)C1CC=CCC1C(=O)Nc1ccc(S(=O)(=O)N2CCCc3ccccc32)cc1 (stereo not given)	3	103	-70	1.6	162*	-4	146*	106	107
Clc1ccccc1-c1nnc2sc(-c3ccc4c(c3)OCO4)nn12	22	102	-3	1.2	106	-2	.	.	.
Brc1ccccc1-c1nnc(CSc2nnnn2-c2ccccc2)o1	10	104	-1	1.1	107	-5	.	.	.
O=C(Nc1ccc(NC(=S)NC(=O)c2ccccc2Cl)cc1)c1cccc(Cl)c1	-2	103	25	.	87	-3	.	.	.
O=C(O)c1cc(Cl)c2ccccc2c1O	29	100	-44	0.91	139*	4	130	109	107
COc1ccc(OC)c(Nc2nc3nonc3nc2N2CCCCC2)c1	-9	96	-72	1.1	163*	4	99	112	113
CCOC(=O)c1cnn(-c2cc(C)c3ccccc3n2)c1N	5	98	-75	1.8	170*	2	173*	117	107
Cc1cc(C)cc(NC(=S)NN)c1	10	99	-1	1.3	103	0	.	.	.
CCN(CC)C(=O)CSC1=Nc2ccccc2C2=NC(Cc3c[nH]c4ccccc34)C(=O)N12 (stereo not given)	5	99	-39	1.2	137*	1	135*	101	101
CSCC[C@H](NC(=O)OC(C)(C)C)c1nnc(SCc2cccc(F)c2)o1	6	105	-42	0.86	142*	-6	100	112	109
CCC(=O)Nc1ccc(NC(=O)c2ccccc2Cl)nc1	18	116	2	2.9	101	-17	.	.	.
COc1ccc(OC)c(S(=O)(=O)NC(N)=NCCc2ccccc2)c1	-4	93	2	1.3	104	5	.	.	.
Cc1ccc2[nH]c(C(=O)O)c(NC(=O)CN3CCN(c4cccc(C)c4C)CC3)c2c1	-23	102	-55	1.4	147*	-2	132	99	103
CCOC(=O)CC(=O)CSc1nc(-c2ccc3c(c2)OCO3)cc(C(F)(F)F)c1C#N	11	93	-34	1.2	140*	8	118	98	93
CCOCC(=O)N1CCc2ccccc21	10	100	-60	1.5	151*	-1	139*	103	97
Cc1ccccc1N1CCN(Cc2c[nH]c3ccccc23)CC1	-15	95	-41	1.5	143*	6	137*	99	96
COc1ccccc1-n1cc(CN2CCCC(CO)(Cc3cccc(Cl)c3)C2)cn1 (stereo not given)	-13	100	-5	0.66	107	-2	.	.	.
Clc1ccc2nc(CSc3nc4ccccc4o3)cn2c1	72	120	19	3.1	87	-22	.	.	.
CS(=O)(=O)N(CC(=O)Nc1ccc2c(c1)OCO2)c1ccccc1	-6	98	-3	1.2	108	1	.	.	.
O=C(CN1CCC(NC(=O)c2ccco2)CC1)Nc1ccccc1[N+](=O)[O-]	4	92	-40	0.91	138*	6	144*	104	92
Cc1cccc(C2c3[nH]c4ccccc4c3CCN2C(=O)c2ccc(=O)[nH]c2)n1 (stereo not given)	-12	104	-41	0.79	143*	-7	120	101	99
SMILES	APP 5'UTR act	STAT1 act-1	STAT3 blocker	NF-kB expr up	STAT3 act-1	STAT1 inh	STAT3 act-2	NFkB act 2	STAT1 act-2
COC(=O)c1c(C)[nH]c(C(=O)CN2CCOCC2)c1C	0	91	-40	1.1	139*	10	138*	108	99
O=C1C(Cl)=C(Nc2ccccc2O)C(=O)N1CCc1ccccc1	2	99	-22	1	116	1	.	.	.
O=C(c1ccco1)[C@@H]1[C@@H]2C(=O)N(c3ccc(Br)cc3)C(=O)[C@@H]2C2c3ccccc3C=CN21 (stereo not given in full)	2	103	-48	.	142*	-3	125	106	106
Cc1ccc(NC(=S)Nc2cccc3cnccc23)cc1	-10	95	-40	1.4	137*	5	143*	97	98
COc1cc(-c2nc3ccccn3c2/N=C/c2cc(OC)c(OC)c(OC)c2)ccc1O	8	106	10	.	100	-7	.	.	.
O=C(Nc1cccc(F)c1)c1c(O)c2cccc3c2n(c1=O)CCC3	6	97	-46	1.1	142*	4	143*	98	93
CCCCN(CCCC)S(=O)(=O)c1ccc(NC(=O)c2cccs2)cc1	0	99	-58	0.54	145*	1	93	94	94
Cc1ccc(NC(=O)C(=O)NCc2ccncc2)cc1	7	102	24	1.1	88	-3	.	.	.
COc1ccc(NC(=O)c2cc(-c3cccs3)on2)cc1OC	15	109	11	1.5	94	-9	.	.	.
CC(C)NC(=O)COC(=O)c1ccc(Oc2ccccc2)cc1	-17	105	1	1.1	96	-5	.	.	.
O=C(CSc1nnc(-c2ccc(O)cc2)o1)N1CCOCC1	1	114	3	1.6	103	-17	.	.	.
CN(C)c1ccc(-c2nnc(SCC3CCCO3)n2C)cc1 (stereo not given)	67	127	-13	1.6	114	-32	.	.	.
CCC(c1nnc(SCc2nc3ccccc3s2)n1Cc1ccccc1)N(C)C (stereo not given)	43	117	-55	1	152*	-18	141*	117	117
C=C(C)CNC(=S)NNC(=O)CCn1c2ccc(Cl)cc2c2cc(Cl)ccc21	-4	100	-6	0.96	106	0	.	.	.
